“And” between values parts separate entries of the source, which are not always exact repeats. Equal entries are not always repeated.
What was measured:
[1] = system: U2OS; experiment: Multiplex assay against U2OS; type: toxicity, cell-based; conditions: human, number of replicates 2
In short: (§1)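 With compound added, live cells were imaged on a CQ1 microscope at 37°C and 5% CO2; staining with Hoechst33342, BioTracker Green Microtubule Cytoskeleton Dye, MitoTracker Red and Annexin V Alexa Fluor 680 had been done at seeding. The CellPathfinder machine-learning gating scheme split cells into Hoechst high-intensity objects or normal cells, normal cells into healthy, pyknosed or fragmented nuclei, and pyknosed cells into mitotic or apoptotic. The tubulin, mitochondrial-mass and membrane-permeability phenotypes are per cents of healthy-nucleus cells.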

[2] = system: HEK-293T; experiment: Multiplex assay against HEK293T; type: toxicity, cell-based; conditions: human, number of replicates 2; in short: as §1
[3] = 24 h, 10 µM, compound concentration 10 uM
[4] = 48 h, 1 µM, compound concentration 1 uM
[5] = 48 h, 10 µM, compound concentration 10 uM
[6] = 12 h, 1 µM, compound concentration 1 uM
[7] = 12 h, 10 µM, compound concentration 10 uM
[8] = 24 h, 1 µM, compound concentration 1 uM

## C[C@H](N)Cn1ccc2cc(F)c(Cl)cc21.O=C(O)/C=C/C(=O)O
[1]; [3]
  Population Healthy Nuclei (%): 89% and 78%
  Population Hoechst High Intensity Objects (%): 0%
  Population Membrane Permeable-Phenotype (%): 1% and 3%
  Population Mitochondria Different-Phenotype (%): 1% and 0%
  Population Mitotic Cells (%): 57% and 20%
  Population Normal (%): 99% and 100%
  Population Pyknosed Nuclei (%): 6% and 12%
  Population Tubulin-Different-Phenotype (%): 73% and 31%
[1]; [4]
  Population Apoptotic (%): 54% and 34%
  Population Fragmented Nuclei (%): 5% and 2%
  Population Healthy Nuclei (%): 83% and 90%
  Population Hoechst High Intensity Objects (%): 0%
  Population Membrane Permeable-Phenotype (%): 0% and 1%
  Population Mitochondria Different-Phenotype (%): 0%
  Population Mitotic Cells (%): 45% and 65%
  Population Normal (%): 100%
  Population Pyknosed Nuclei (%): 11% and 7%
  Population Tubulin-Different-Phenotype (%): 69% and 92%
[1]; [5]
  Population Apoptotic (%): 50% and 52%
  Population Fragmented Nuclei (%): 10% and 5%
  Population Healthy Nuclei (%): 75% and 89%
  Population Hoechst High Intensity Objects (%): 0%
  Population Membrane Permeable-Phenotype (%): 1%
  Population Mitochondria Different-Phenotype (%): 0%
  Population Mitotic Cells (%): 50% and 47%
  Population Normal (%): 100%
  Population Pyknosed Nuclei (%): 13% and 5%
  Population Tubulin-Different-Phenotype (%): 55% and 81%
[2]; [6]
  Population Apoptotic (%): 38% and 46%
  Population Fragmented Nuclei (%): 3% and 2%
  Population Healthy Nuclei (%): 82% and 85%
  Population Hoechst High Intensity Objects (%): 8%
  Population Membrane Permeable-Phenotype (%): 1%
  Population Mitochondria Different-Phenotype (%): 17% and 15%
  Population Mitotic Cells (%): 61% and 53%
  Population Normal (%): 91%
  Population Pyknosed Nuclei (%): 14% and 11%
  Population Tubulin-Different-Phenotype (%): 59% and 53%
  Total Cell Count: 737 and 645
[2]; [7]
  Population Apoptotic (%): 58% and 55%
  Population Fragmented Nuclei (%): 4% and 5%
  Population Healthy Nuclei (%): 83% and 79%
  Population Hoechst High Intensity Objects (%): 8% and 9%
  Population Membrane Permeable-Phenotype (%): 5% and 1%
  Population Mitochondria Different-Phenotype (%): 28% and 20%
  Population Mitotic Cells (%): 41% and 44%
  Population Normal (%): 91% and 90%
  Population Pyknosed Nuclei (%): 12% and 14%
  Population Tubulin-Different-Phenotype (%): 81% and 72%
  Total Cell Count: 443 and 563
[2]; [8]
  Population Apoptotic (%): 52% and 57%
  Population Fragmented Nuclei (%): 10% and 6%
  Population Healthy Nuclei (%): 77% and 82%
  Population Hoechst High Intensity Objects (%): 7%
  Population Membrane Permeable-Phenotype (%): 1% and 2%
  Population Mitochondria Different-Phenotype (%): 6% and 4%
  Population Mitotic Cells (%): 47% and 42%
  Population Normal (%): 92%
  Population Pyknosed Nuclei (%): 12% and 10%
  Population Tubulin-Different-Phenotype (%): 32% and 28%
  Total Cell Count: 1141 and 1024
[2]; [3]
  Population Apoptotic (%): 63% and 59%
  Population Fragmented Nuclei (%): 8% and 7%
  Population Healthy Nuclei (%): 83% and 84%
  Population Hoechst High Intensity Objects (%): 9% and 11%
  Population Membrane Permeable-Phenotype (%): 2% and 3%
  Population Mitochondria Different-Phenotype (%): 16% and 8%
  Population Mitotic Cells (%): 36% and 40%
  Population Normal (%): 90% and 88%
  Population Pyknosed Nuclei (%): 7% and 8%
  Population Tubulin-Different-Phenotype (%): 72% and 40%
  Total Cell Count: 634 and 884
[2]; [4]
  Population Apoptotic (%): 18% and 17%
  Population Fragmented Nuclei (%): 17% and 11%
  Population Healthy Nuclei (%): 80% and 85%
  Population Hoechst High Intensity Objects (%): 9%
  Population Membrane Permeable-Phenotype (%): 5% and 3%
  Population Mitochondria Different-Phenotype (%): 0%
  Population Mitotic Cells (%): 81% and 82%
  Population Normal (%): 90%
  Population Pyknosed Nuclei (%): 2%
  Population Tubulin-Different-Phenotype (%): 14% and 11%
  Total Cell Count: 2886 and 2112
[2]; [5]
  Population Apoptotic (%): 40% and 17%
  Population Fragmented Nuclei (%): 15% and 12%
  Population Healthy Nuclei (%): 80% and 84%
  Population Hoechst High Intensity Objects (%): 11% and 7%
  Population Membrane Permeable-Phenotype (%): 8% and 4%
  Population Mitochondria Different-Phenotype (%): 1%
  Population Mitotic Cells (%): 59% and 82%
  Population Normal (%): 88% and 92%
  Population Pyknosed Nuclei (%): 3%
  Population Tubulin-Different-Phenotype (%): 36% and 20%
  Total Cell Count: 1535 and 2025

Source: ChEMBL document CHEMBL5303300, “EUbOPEN Chemogenomics Library - Multiplex” (2023)
